Measurements reported in ChEMBL document CHEMBL2057126, “Discovery of new inhibitors of Cdc25B dual specificity phosphatases by structure-based virtual screening” (J Med Chem, 2012).
pIC50, pKi: −log10 of the molar value. The source made the active and inactive calls. The calls are words filed in the database; no cut-off is given here.

Columns and labels:
[1] = biological target: T1, M-phase inducer phosphatase 3 (Homo sapiens) (UniProt P30307); assay: (§1) Inhibition of recombinant phosphatase activity of Cdc25C catalytic domain expressed in Escherichia coli BL21(DE3) using OMFP as substrate at 100 uM after 15 mins by fluorimetric assay
T1 sequence (whole entry): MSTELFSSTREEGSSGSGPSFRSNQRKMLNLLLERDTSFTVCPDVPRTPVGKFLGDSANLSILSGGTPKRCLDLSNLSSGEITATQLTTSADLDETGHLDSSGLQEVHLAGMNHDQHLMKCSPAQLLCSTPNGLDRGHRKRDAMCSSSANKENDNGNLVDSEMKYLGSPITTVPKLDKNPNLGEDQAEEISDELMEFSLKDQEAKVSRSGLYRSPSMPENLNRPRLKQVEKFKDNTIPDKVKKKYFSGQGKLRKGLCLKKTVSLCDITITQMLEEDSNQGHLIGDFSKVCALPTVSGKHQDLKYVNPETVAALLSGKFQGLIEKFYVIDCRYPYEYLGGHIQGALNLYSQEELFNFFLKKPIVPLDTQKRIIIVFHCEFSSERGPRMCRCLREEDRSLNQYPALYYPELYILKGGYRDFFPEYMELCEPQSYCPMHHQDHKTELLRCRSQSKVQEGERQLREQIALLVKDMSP

MCF7 [2] = assay: Cell cycle arrest in human MCF7 cells assessed as accumulation at G2/M phase at 400 uM after 48 hrs by propidium iodide staining-based flow cytometry (reference value: 21 +/- 0.04%); type: functional
[3] = biological target: T2, M-phase inducer phosphatase 2 (Homo sapiens) (UniProt P30305); assay: (§2) Inhibition of recombinant phosphatase activity of Cdc25B catalytic domain expressed in Escherichia coli BL21(DE3) using OMFP as substrate at 100 uM after 15 mins by fluorimetric assay
T2 sequence (whole entry): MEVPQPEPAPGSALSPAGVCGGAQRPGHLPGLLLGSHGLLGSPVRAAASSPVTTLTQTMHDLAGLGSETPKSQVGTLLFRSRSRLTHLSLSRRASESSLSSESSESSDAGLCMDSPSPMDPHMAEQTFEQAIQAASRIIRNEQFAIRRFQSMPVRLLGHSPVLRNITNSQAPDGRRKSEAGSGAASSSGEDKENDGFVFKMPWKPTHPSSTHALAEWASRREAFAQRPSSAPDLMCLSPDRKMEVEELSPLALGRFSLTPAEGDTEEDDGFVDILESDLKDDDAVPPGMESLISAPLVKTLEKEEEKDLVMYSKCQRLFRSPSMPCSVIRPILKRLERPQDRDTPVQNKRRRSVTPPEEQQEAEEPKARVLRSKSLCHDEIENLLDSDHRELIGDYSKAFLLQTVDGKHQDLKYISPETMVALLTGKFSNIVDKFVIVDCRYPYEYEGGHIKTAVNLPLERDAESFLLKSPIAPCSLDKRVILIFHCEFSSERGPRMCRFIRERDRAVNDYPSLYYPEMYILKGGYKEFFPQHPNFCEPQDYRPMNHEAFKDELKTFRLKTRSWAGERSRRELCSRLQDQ

[4] = biological target: T3, M-phase inducer phosphatase 1 (Homo sapiens) (UniProt P30304); assay: (§3) Inhibition of recombinant phosphatase activity of Cdc25A catalytic domain expressed in Escherichia coli BL21(DE3) using OMFP as substrate at 100 uM after 15 mins by fluorimetric assay
T3 sequence (whole entry): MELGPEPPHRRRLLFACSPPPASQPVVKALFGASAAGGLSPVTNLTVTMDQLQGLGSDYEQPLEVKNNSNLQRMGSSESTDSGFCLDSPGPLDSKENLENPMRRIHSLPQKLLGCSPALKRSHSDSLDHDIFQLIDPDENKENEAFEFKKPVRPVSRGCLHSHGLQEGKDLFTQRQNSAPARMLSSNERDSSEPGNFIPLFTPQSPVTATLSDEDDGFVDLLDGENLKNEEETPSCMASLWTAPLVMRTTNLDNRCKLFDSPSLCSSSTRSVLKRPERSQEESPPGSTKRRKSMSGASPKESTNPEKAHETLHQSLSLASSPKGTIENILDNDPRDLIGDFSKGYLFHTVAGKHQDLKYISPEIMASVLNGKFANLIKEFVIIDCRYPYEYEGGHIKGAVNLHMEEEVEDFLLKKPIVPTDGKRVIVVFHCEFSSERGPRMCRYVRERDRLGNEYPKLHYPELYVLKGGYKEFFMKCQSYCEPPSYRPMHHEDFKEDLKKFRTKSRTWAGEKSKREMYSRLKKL

MCF7 [5] = assay: Cell cycle arrest in human MCF7 cells assessed as accumulation at G1 phase at 400 uM after 48 hrs by propidium iodide staining-based flow cytometry (reference value: 64.5 +/- 0.02%); type: functional
[6] = biological target: T2, M-phase inducer phosphatase 2 (Homo sapiens); assay: Inhibition of Cdc25B in human K562 cells assessed as increase in Cdk1 phosphorylation at 400 uM after 24 hrs by Western blot analysis; type: cell-based
Summary of the method: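 K562 cells treated 24 h with inhibitor or DMSO vehicle, lysed, and Western blotted with anti-phospho-Cdk1 (Y15) antibody; total Cdk1 detected as loading control.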

PC-3 [7] = assay: Growth inhibition against human PC3 cells expressing Cdc25A-C assessed as cell viability at 400 uM after 72 hrs by MTS assay; type: functional, cell-based
Summary of the method: (§4)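 MCF-7 breast, PC-3 prostate and K562 leukaemia cells treated 72 h with inhibitor or DMSO vehicle control, then cell viability measured. Values are mean ± SD of three experiments; significance by Student's t test, p ≤ 0.05.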

[8] = biological target: T2, M-phase inducer phosphatase 2 (Homo sapiens); assay: Reversible inhibition of recombinant phosphatase activity of Cdc25B catalytic domain expressed in Escherichia coli BL21(DE3) assessed as residual activity of enzyme measured after 10 fold dilution at 100 uM preincubated for 20 mins
K562 [9] = assay: Growth inhibition against human K562 cells expressing Cdc25A-C assessed as cell viability at 400 uM after 72 hrs by MTS assay; type: functional, cell-based; summary of the method: as §4
MCF7 [10] = assay: Cell cycle arrest in human MCF7 cells assessed as accumulation at S phase at 400 uM after 48 hrs by propidium iodide staining-based flow cytometry (reference value: 14.5 +/- 0.01%); type: functional
MCF7 [11] = assay: Cell cycle arrest in human MCF7 cells assessed as accumulation at G1 phase at 400 uM after 24 hrs by propidium iodide staining-based flow cytometry (reference value: 81.3 +/- 0.01%); type: functional
MCF7 [12] = assay: Cell cycle arrest in human MCF7 cells assessed as accumulation at S phase at 400 uM after 24 hrs by propidium iodide staining-based flow cytometry (reference value: 9.35%); type: functional
MCF7 [13] = assay: Growth inhibition against human MCF7 cells expressing Cdc25A-C assessed as cell viability at 400 uM after 72 hrs by MTS assay; type: functional, cell-based; summary of the method: as §4
MCF7 [14] = assay: Cell cycle arrest in human MCF7 cells assessed as accumulation at G2/M phase at 400 uM after 24 hrs by propidium iodide staining-based flow cytometry (reference value: 9.4 +/- 0.04%); type: functional
[15] = biological target: T2, M-phase inducer phosphatase 2 (Homo sapiens); assay: (§5) Inhibition of recombinant phosphatase activity of Cdc25B catalytic domain expressed in Escherichia coli BL21(DE3) using OMFP as substrate by spectrofluorimetric analysis
[16] = biological target: M-phase inducer phosphatase 3 (Homo sapiens) (UniProt P30307); assay: as §1; remark: listed apart in the source
[17] = biological target: M-phase inducer phosphatase 2 (Homo sapiens) (UniProt P30305); assay: as §2; remark: listed apart in the source
[18] = biological target: M-phase inducer phosphatase 1 (Homo sapiens) (UniProt P30304); assay: as §3; remark: listed apart in the source
[19] = biological target: T2, M-phase inducer phosphatase 2 (Homo sapiens); conditions: 400 uM
MCF7 [20] = assay: Growth inhibition against human MCF7 cells expressing Cdc25A-C assessed as cell viability at 20 uM after 72 hrs by MTS assay; type: functional, cell-based; summary of the method: as §4
MCF7 [21] = assay: Cell cycle arrest in human MCF7 cells assessed as accumulation at G1 phase at 20 uM after 48 hrs by propidium iodide staining-based flow cytometry (reference value: 64.5 +/- 0.02%); type: functional
MCF7 [22] = assay: Cell cycle arrest in human MCF7 cells assessed as accumulation at G2/M phase at 20 uM after 24 hrs by propidium iodide staining-based flow cytometry (reference value: 9.4 +/- 0.04%); type: functional
MCF7 [23] = assay: Cell cycle arrest in human MCF7 cells assessed as accumulation at S phase at 20 uM after 24 hrs by propidium iodide staining-based flow cytometry (reference value: 9.35%); type: functional
K562 [24] = assay: Growth inhibition against human K562 cells expressing Cdc25A-C assessed as cell viability at 20 uM after 72 hrs by MTS assay; type: functional, cell-based; summary of the method: as §4
MCF7 [25] = assay: Cell cycle arrest in human MCF7 cells assessed as accumulation at G1 phase at 20 uM after 24 hrs by propidium iodide staining-based flow cytometry (reference value: 81.3 +/- 0.01%); type: functional
PC-3 [26] = assay: Increase of ROS level in human PC3 cells expressing Cdc25A-C using H2DCFDA at 20 uM after 30 mins by flow cytometry; type: functional, cell-based
PC-3 [27] = assay: Growth inhibition against human PC3 cells expressing Cdc25A-C assessed as cell viability at 20 uM after 72 hrs by MTS assay; type: functional, cell-based; summary of the method: as §4
[28] = biological target: T2, M-phase inducer phosphatase 2 (Homo sapiens); assay: Reversible inhibition of recombinant phosphatase activity of Cdc25B catalytic domain expressed in Escherichia coli BL21(DE3) assessed as residual activity of enzyme measured after 10 fold dilution at 100 uM preincubated for 20 mins
Summary of the method: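 Cdc25B (0.5 μg) preincubated 20 min at room temperature with 100 μM inhibitor or DMSO vehicle, then diluted 10-fold. Residual phosphatase activity was read after adding OMFP substrate and expressed as percent of the untreated control. Mean ± SD of three determinations.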

[29] = biological target: T2, M-phase inducer phosphatase 2 (Homo sapiens); conditions: K562, 20 uM
PC-3 [30] = assay: Increase of ROS level in human PC3 cells expressing Cdc25A-C using H2DCFDA at 20 uM after 30 mins by flow cytometry in presence of DTT; type: functional, cell-based
K562 [31] = assay: Increase of ROS level in human K562 cells expressing Cdc25A-C using H2DCFDA at 20 uM after 30 mins by flow cytometry in presence of DTT; type: functional, cell-based
MCF7 [32] = assay: Cell cycle arrest in human MCF7 cells assessed as accumulation at G2/M phase at 20 uM after 48 hrs by propidium iodide staining-based flow cytometry (reference value: 21 +/- 0.04%); type: functional
K562 [33] = assay: Increase of ROS level in human K562 cells expressing Cdc25A-C using H2DCFDA at 20 uM after 30 mins by flow cytometry; type: functional, cell-based
MCF7 [34] = assay: Cell cycle arrest in human MCF7 cells assessed as accumulation at S phase at 20 uM after 48 hrs by propidium iodide staining-based flow cytometry (reference value: 14.5 +/- 0.01%); type: functional
[35] = biological target: T4, M-phase inducer phosphatase 1 (Homo sapiens, UniProt P30304); assay: Inhibition of recombinant phosphatase activity of Cdc25A catalytic domain expressed in Escherichia coli BL21(DE3) using OMFP as substrate by spectrofluorimetric analysis
T4 sequence (P30304 whole entry): T3 sequence (whole entry)
Summary of the method: (§6)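 Purified recombinant Cdc25A catalytic domain; phosphatase activity measured as OMFP hydrolysis versus inhibitor concentration to derive IC50, with Ki calculated from kinetic measurements. Results are averages ± SD of three determinations.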

[36] = biological target: T5, M-phase inducer phosphatase 2 (Homo sapiens, UniProt P30305); assay: Competitive inhibition of recombinant phosphatase activity of Cdc25B catalytic domain expressed in Escherichia coli BL21(DE3) using OMFP as substrate by Lineweaver-Burk plot analysis
T5 sequence (P30305 whole entry): T2 sequence (whole entry)

[37] = biological target: T4, M-phase inducer phosphatase 1; assay: Inhibition of recombinant phosphatase activity of Cdc25A catalytic domain expressed in Escherichia coli BL21(DE3) using OMFP as substrate by Lineweaver-Burk plot analysis; summary of the method: as §6
[38] = biological target: T5, M-phase inducer phosphatase 2; assay: as §5

Molecule	inhibition [1]	Activity (MCF7 [2])	inhibition [3]	inhibition [4]	Activity (MCF7 [5])	inhibition [6]	growth inhibition (GI) (PC-3 [7])	growth inhibition (GI) (K562 [9])	Activity (MCF7 [10])	Activity (MCF7 [11])	Activity (MCF7 [12])	growth inhibition (GI) (MCF7 [13])	Activity (MCF7 [14])	inhibition [15]	further results
COc1ccc(Cc2ccc3nc(O)cc(C)c3c2)cc1S(=O)(=O)O	55%	3.3%	41%	46%	93.5%	Active	Active	Active	3.2%	91.1%	3.3%	Active	5.6%	Dose-dependent effect	inhibition [8]: Active
VANADATE	–	–	–	–	–	–	–	–	–	–	–	–	–	–	inhibition [16]: 90%; inhibition [17]: 91%; inhibition [18]: 77%
O=C(O)CCc1c2ccc(=O)c(O)c-2oc2c(O)c(O)ccc12	99%	–	99%	100%	–	–	–	–	–	–	–	–	–	Dose-dependent effect	inhibition [19]: Active; growth inhibition (GI) (MCF7 [20]): Active; Activity (MCF7 [21]): 92.8%; Activity (MCF7 [22]): 18.1%; Activity (MCF7 [23]): 13.1%; growth inhibition (GI) (K562 [24]): Active; Activity (MCF7 [25]): 68.8%; Activity (PC-3 [26]): Active; growth inhibition (GI) (PC-3 [27]): Active; inhibition [28]: Active; inhibition [29]: Active; Activity (PC-3 [30]): inactive; Activity (K562 [31]): inactive; Activity (MCF7 [32]): 4.6%; Activity (K562 [33]): Active; Activity (MCF7 [34]): 2.6%
O=S(=O)(O)c1ccc(-c2nnc(-c3ccccn3)nc2-c2ccc(S(=O)(=O)O)o2)o1	35%	2.9%	53%	41%	95.4%	Active	Active	Active	1.8%	78.7%	11.3%	Active	10%	Dose-dependent effect	pIC50 [35]: 3.96; pKi [36]: 3.80; pKi [37]: 3.86; pIC50 [38]: 3.76
